# Laboratory results as given in ChEMBL document CHEMBL5303300, “EUbOPEN Chemogenomics Library - Multiplex” (2023).
# Several values for one entry are separate records, joined by “and”; a condition that tells them apart may be missing. Equal values may be shown once.
# Key:
# Type in all cases: toxicity, cell-based
# Fibroblast = assay: Multiplex assay against human fibroblast; conditions: number of replicates 2
# In short: (§1)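 Live cells were stained at seeding with Hoechst33342, BioTracker Green Microtubule Cytoskeleton Dye, MitoTracker Red and Annexin V Alexa Fluor 680. Following compound addition, they were imaged on a CQ1 microscope at 37°C and 5% CO2 and gated by CellPathfinder machine learning into Hoechst high-intensity objects or normal cells, with normal cells split into healthy, pyknosed or fragmented nuclei and pyknosed cells into mitotic or apoptotic. Tubulin, mitochondrial-mass and membrane-permeability phenotypes are per cents of healthy-nucleus cells.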
# HEK-293T = assay: Multiplex assay against HEK293T; conditions: human, number of replicates 2; in short: as §1
# U2OS = assay: Multiplex assay against U2OS; conditions: human, number of replicates 2; in short: as §1
# [1] = 12 h, 1 µM, compound concentration 1 uM
# [2] = 12 h, 10 µM, compound concentration 10 uM
# [3] = 24 h, 1 µM, compound concentration 1 uM
# [4] = 24 h, 10 µM, compound concentration 10 uM
# [5] = 48 h, 1 µM, compound concentration 1 uM
# [6] = 48 h, 10 µM, compound concentration 10 uM
smiles,measurement,setting,value
CN1CCN(C(=O)Cc2ccc(N/C(=C3\C(=O)Nc4cc(Cl)ccc43)c3ccccc3)cc2)CC1,Population Apoptotic (%),Fibroblast; [1],43% and 30%
same,Population Fragmented Nuclei (%),Fibroblast; [1],9% and 8%
same,Population Healthy Nuclei (%),Fibroblast; [1],69%
same,Population Hoechst High Intensity Objects (%),Fibroblast; [1],0%
same,Population Membrane Permeable-Phenotype (%),Fibroblast; [1],5% and 7%
same,Population Mitochondria Different-Phenotype (%),Fibroblast; [1],0% and 1%
same,Population Mitotic Cells (%),Fibroblast; [1],56% and 69%
same,Population Normal (%),Fibroblast; [1],100%
same,Population Pyknosed Nuclei (%),Fibroblast; [1],20% and 21%
same,Population Tubulin-Different-Phenotype (%),Fibroblast; [1],8% and 15%
same,Total Cell Count,Fibroblast; [1],178 and 179
same,Population Apoptotic (%),Fibroblast; [2],51% and 36%
same,Population Fragmented Nuclei (%),Fibroblast; [2],12% and 11%
same,Population Healthy Nuclei (%),Fibroblast; [2],74% and 67%
same,Population Hoechst High Intensity Objects (%),Fibroblast; [2],0%
same,Population Membrane Permeable-Phenotype (%),Fibroblast; [2],7% and 5%
same,Population Mitochondria Different-Phenotype (%),Fibroblast; [2],2%
same,Population Mitotic Cells (%),Fibroblast; [2],48% and 63%
same,Population Normal (%),Fibroblast; [2],100%
same,Population Pyknosed Nuclei (%),Fibroblast; [2],12% and 21%
same,Population Tubulin-Different-Phenotype (%),Fibroblast; [2],34% and 26%
same,Total Cell Count,Fibroblast; [2],240 and 203
same,Population Apoptotic (%),Fibroblast; [3],43% and 52%
same,Population Fragmented Nuclei (%),Fibroblast; [3],7% and 12%
same,Population Healthy Nuclei (%),Fibroblast; [3],72% and 68%
same,Population Hoechst High Intensity Objects (%),Fibroblast; [3],0%
same,Population Membrane Permeable-Phenotype (%),Fibroblast; [3],5%
same,Population Mitochondria Different-Phenotype (%),Fibroblast; [3],0% and 2%
same,Population Mitotic Cells (%),Fibroblast; [3],56% and 47%
same,Population Normal (%),Fibroblast; [3],100%
same,Population Pyknosed Nuclei (%),Fibroblast; [3],20% and 19%
same,Population Tubulin-Different-Phenotype (%),Fibroblast; [3],12% and 10%
same,Total Cell Count,Fibroblast; [3],193 and 174
same,Population Apoptotic (%),Fibroblast; [4],51% and 56%
same,Population Fragmented Nuclei (%),Fibroblast; [4],12% and 17%
same,Population Healthy Nuclei (%),Fibroblast; [4],74% and 67%
same,Population Hoechst High Intensity Objects (%),Fibroblast; [4],0%
same,Population Membrane Permeable-Phenotype (%),Fibroblast; [4],2%
same,Population Mitochondria Different-Phenotype (%),Fibroblast; [4],5% and 8%
same,Population Mitotic Cells (%),Fibroblast; [4],48% and 43%
same,Population Normal (%),Fibroblast; [4],100% and 99%
same,Population Pyknosed Nuclei (%),Fibroblast; [4],12% and 14%
same,Population Tubulin-Different-Phenotype (%),Fibroblast; [4],35% and 28%
same,Total Cell Count,Fibroblast; [4],232 and 216
same,Population Apoptotic (%),Fibroblast; [5],64% and 72%
same,Population Fragmented Nuclei (%),Fibroblast; [5],12% and 16%
same,Population Healthy Nuclei (%),Fibroblast; [5],75% and 68%
same,Population Hoechst High Intensity Objects (%),Fibroblast; [5],0%
same,Population Membrane Permeable-Phenotype (%),Fibroblast; [5],5% and 3%
same,Population Mitochondria Different-Phenotype (%),Fibroblast; [5],0%
same,Population Mitotic Cells (%),Fibroblast; [5],36% and 27%
same,Population Normal (%),Fibroblast; [5],100%
same,Population Pyknosed Nuclei (%),Fibroblast; [5],12% and 15%
same,Population Tubulin-Different-Phenotype (%),Fibroblast; [5],9% and 5%
same,Total Cell Count,Fibroblast; [5],200 and 186
same,Population Apoptotic (%),Fibroblast; [6],65% and 75%
same,Population Fragmented Nuclei (%),Fibroblast; [6],11% and 17%
same,Population Healthy Nuclei (%),Fibroblast; [6],76% and 65%
same,Population Hoechst High Intensity Objects (%),Fibroblast; [6],0%
same,Population Membrane Permeable-Phenotype (%),Fibroblast; [6],3% and 1%
same,Population Mitochondria Different-Phenotype (%),Fibroblast; [6],4% and 5%
same,Population Mitotic Cells (%),Fibroblast; [6],34% and 25%
same,Population Normal (%),Fibroblast; [6],100%
same,Population Pyknosed Nuclei (%),Fibroblast; [6],12% and 16%
same,Population Tubulin-Different-Phenotype (%),Fibroblast; [6],37% and 25%
same,Total Cell Count,Fibroblast; [6],213 and 212
same,Population Apoptotic (%),HEK-293T; [1],28% and 39%
same,Population Fragmented Nuclei (%),HEK-293T; [1],2% and 3%
same,Population Healthy Nuclei (%),HEK-293T; [1],86% and 84%
same,Population Hoechst High Intensity Objects (%),HEK-293T; [1],5%
same,Population Membrane Permeable-Phenotype (%),HEK-293T; [1],2% and 4%
same,Population Mitochondria Different-Phenotype (%),HEK-293T; [1],10% and 16%
same,Population Mitotic Cells (%),HEK-293T; [1],71% and 60%
same,Population Normal (%),HEK-293T; [1],94%
same,Population Pyknosed Nuclei (%),HEK-293T; [1],11% and 12%
same,Population Tubulin-Different-Phenotype (%),HEK-293T; [1],45% and 47%
same,Total Cell Count,HEK-293T; [1],870 and 527
same,Population Apoptotic (%),HEK-293T; [2],40% and 34%
same,Population Fragmented Nuclei (%),HEK-293T; [2],1%
same,Population Healthy Nuclei (%),HEK-293T; [2],86% and 81%
same,Population Hoechst High Intensity Objects (%),HEK-293T; [2],3% and 5%
same,Population Membrane Permeable-Phenotype (%),HEK-293T; [2],4% and 6%
same,Population Mitochondria Different-Phenotype (%),HEK-293T; [2],22% and 18%
same,Population Mitotic Cells (%),HEK-293T; [2],60% and 65%
same,Population Normal (%),HEK-293T; [2],96% and 94%
same,Population Pyknosed Nuclei (%),HEK-293T; [2],11% and 16%
same,Population Tubulin-Different-Phenotype (%),HEK-293T; [2],67% and 69%
same,Total Cell Count,HEK-293T; [2],702 and 579
same,Population Apoptotic (%),HEK-293T; [3],29% and 31%
same,Population Fragmented Nuclei (%),HEK-293T; [3],4%
same,Population Healthy Nuclei (%),HEK-293T; [3],87%
same,Population Hoechst High Intensity Objects (%),HEK-293T; [3],9% and 5%
same,Population Membrane Permeable-Phenotype (%),HEK-293T; [3],3%
same,Population Mitochondria Different-Phenotype (%),HEK-293T; [3],6% and 10%
same,Population Mitotic Cells (%),HEK-293T; [3],70% and 68%
same,Population Normal (%),HEK-293T; [3],90% and 94%
same,Population Pyknosed Nuclei (%),HEK-293T; [3],7% and 8%
same,Population Tubulin-Different-Phenotype (%),HEK-293T; [3],28% and 32%
same,Total Cell Count,HEK-293T; [3],1172 and 750
same,Population Apoptotic (%),HEK-293T; [4],29% and 34%
same,Population Fragmented Nuclei (%),HEK-293T; [4],3% and 4%
same,Population Healthy Nuclei (%),HEK-293T; [4],88% and 86%
same,Population Hoechst High Intensity Objects (%),HEK-293T; [4],4% and 5%
same,Population Membrane Permeable-Phenotype (%),HEK-293T; [4],3% and 4%
same,Population Mitochondria Different-Phenotype (%),HEK-293T; [4],12% and 9%
same,Population Mitotic Cells (%),HEK-293T; [4],70% and 65%
same,Population Normal (%),HEK-293T; [4],95% and 94%
same,Population Pyknosed Nuclei (%),HEK-293T; [4],8% and 9%
same,Population Tubulin-Different-Phenotype (%),HEK-293T; [4],48%
same,Total Cell Count,HEK-293T; [4],992 and 819
same,Population Apoptotic (%),HEK-293T; [5],17%
same,Population Fragmented Nuclei (%),HEK-293T; [5],13% and 7%
same,Population Healthy Nuclei (%),HEK-293T; [5],83% and 87%
same,Population Hoechst High Intensity Objects (%),HEK-293T; [5],9% and 8%
same,Population Membrane Permeable-Phenotype (%),HEK-293T; [5],3%
same,Population Mitochondria Different-Phenotype (%),HEK-293T; [5],0% and 1%
same,Population Mitotic Cells (%),HEK-293T; [5],82%
same,Population Normal (%),HEK-293T; [5],90% and 91%
same,Population Pyknosed Nuclei (%),HEK-293T; [5],2% and 4%
same,Population Tubulin-Different-Phenotype (%),HEK-293T; [5],12% and 15%
same,Total Cell Count,HEK-293T; [5],2950 and 1758
same,Population Apoptotic (%),HEK-293T; [6],17% and 42%
same,Population Fragmented Nuclei (%),HEK-293T; [6],10% and 8%
same,Population Healthy Nuclei (%),HEK-293T; [6],85% and 87%
same,Population Hoechst High Intensity Objects (%),HEK-293T; [6],8% and 9%
same,Population Membrane Permeable-Phenotype (%),HEK-293T; [6],4%
same,Population Mitochondria Different-Phenotype (%),HEK-293T; [6],3%
same,Population Mitotic Cells (%),HEK-293T; [6],82% and 58%
same,Population Normal (%),HEK-293T; [6],91% and 90%
same,Population Pyknosed Nuclei (%),HEK-293T; [6],3% and 4%
same,Population Tubulin-Different-Phenotype (%),HEK-293T; [6],31% and 34%
same,Total Cell Count,HEK-293T; [6],1910 and 1370
same,Population Apoptotic (%),U2OS; [1],100% and 55%
same,Population Healthy Nuclei (%),U2OS; [1],57% and 86%
same,Population Hoechst High Intensity Objects (%),U2OS; [1],0%
same,Population Membrane Permeable-Phenotype (%),U2OS; [1],8% and 3%
same,Population Mitochondria Different-Phenotype (%),U2OS; [1],8% and 0%
same,Population Normal (%),U2OS; [1],100%
same,Population Pyknosed Nuclei (%),U2OS; [1],7% and 10%
same,Population Tubulin-Different-Phenotype (%),U2OS; [1],66% and 71%
same,Population Fragmented Nuclei (%),U2OS; [2],3% and 12%
same,Population Healthy Nuclei (%),U2OS; [2],81% and 77%
same,Population Hoechst High Intensity Objects (%),U2OS; [2],0%
same,Population Mitochondria Different-Phenotype (%),U2OS; [2],0%
same,Population Mitotic Cells (%),U2OS; [2],43% and 100%
same,Population Normal (%),U2OS; [2],100%
same,Population Pyknosed Nuclei (%),U2OS; [2],14% and 9%
same,Population Tubulin-Different-Phenotype (%),U2OS; [2],55% and 33%
same,Population Apoptotic (%),U2OS; [3],66% and 69%
same,Population Healthy Nuclei (%),U2OS; [3],64% and 88%
same,Population Hoechst High Intensity Objects (%),U2OS; [3],0%
same,Population Mitochondria Different-Phenotype (%),U2OS; [3],12% and 0%
same,Population Mitotic Cells (%),U2OS; [3],33% and 30%
same,Population Normal (%),U2OS; [3],100% and 99%
same,Population Pyknosed Nuclei (%),U2OS; [3],16% and 9%
same,Population Tubulin-Different-Phenotype (%),U2OS; [3],79% and 73%
same,Population Apoptotic (%),U2OS; [4],33% and 62%
same,Population Fragmented Nuclei (%),U2OS; [4],0% and 4%
same,Population Healthy Nuclei (%),U2OS; [4],90% and 82%
same,Population Hoechst High Intensity Objects (%),U2OS; [4],0%
same,Population Membrane Permeable-Phenotype (%),U2OS; [4],10% and 2%
same,Population Mitochondria Different-Phenotype (%),U2OS; [4],10% and 3%
same,Population Mitotic Cells (%),U2OS; [4],66% and 37%
same,Population Normal (%),U2OS; [4],100% and 99%
same,Population Pyknosed Nuclei (%),U2OS; [4],9% and 12%
same,Population Tubulin-Different-Phenotype (%),U2OS; [4],58% and 59%
same,Population Apoptotic (%),U2OS; [5],75% and 58%
same,Population Healthy Nuclei (%),U2OS; [5],75% and 89%
same,Population Hoechst High Intensity Objects (%),U2OS; [5],0%
same,Population Membrane Permeable-Phenotype (%),U2OS; [5],6% and 0%
same,Population Mitochondria Different-Phenotype (%),U2OS; [5],3% and 0%
same,Population Mitotic Cells (%),U2OS; [5],25% and 41%
same,Population Normal (%),U2OS; [5],100% and 99%
same,Population Pyknosed Nuclei (%),U2OS; [5],9% and 7%
same,Population Tubulin-Different-Phenotype (%),U2OS; [5],83% and 85%
same,Population Apoptotic (%),U2OS; [6],83% and 75%
same,Population Fragmented Nuclei (%),U2OS; [6],5% and 3%
same,Population Healthy Nuclei (%),U2OS; [6],84% and 87%
same,Population Hoechst High Intensity Objects (%),U2OS; [6],0%
same,Population Membrane Permeable-Phenotype (%),U2OS; [6],2%
same,Population Mitochondria Different-Phenotype (%),U2OS; [6],8% and 1%
same,Population Mitotic Cells (%),U2OS; [6],16% and 24%
same,Population Normal (%),U2OS; [6],100%
same,Population Pyknosed Nuclei (%),U2OS; [6],10% and 8%
same,Population Tubulin-Different-Phenotype (%),U2OS; [6],69% and 66%
